According to ChEMBL document CHEMBL5653631, “A Potent and Selective ULK1 Inhibitor Suppresses Autophagy and Sensitizes Cancer Cells to Nutrient Stress” (iScience, 2018):
One block for each compound: values may come before it.

What was measured:
[1] = target: Homeodomain-interacting protein kinase 3 (Homo sapiens) (UniProt Q9H422); assay: Inhibition of human recombinant HIPK3 at 500 nM related to control ULK1
[2] = target: T1, Serine/threonine-protein kinase Nek3 (Homo sapiens) (UniProt P51956); assay: Inhibition of human recombinant NEK3 at 500 nM related to control ULK1
T1 sequence (whole entry): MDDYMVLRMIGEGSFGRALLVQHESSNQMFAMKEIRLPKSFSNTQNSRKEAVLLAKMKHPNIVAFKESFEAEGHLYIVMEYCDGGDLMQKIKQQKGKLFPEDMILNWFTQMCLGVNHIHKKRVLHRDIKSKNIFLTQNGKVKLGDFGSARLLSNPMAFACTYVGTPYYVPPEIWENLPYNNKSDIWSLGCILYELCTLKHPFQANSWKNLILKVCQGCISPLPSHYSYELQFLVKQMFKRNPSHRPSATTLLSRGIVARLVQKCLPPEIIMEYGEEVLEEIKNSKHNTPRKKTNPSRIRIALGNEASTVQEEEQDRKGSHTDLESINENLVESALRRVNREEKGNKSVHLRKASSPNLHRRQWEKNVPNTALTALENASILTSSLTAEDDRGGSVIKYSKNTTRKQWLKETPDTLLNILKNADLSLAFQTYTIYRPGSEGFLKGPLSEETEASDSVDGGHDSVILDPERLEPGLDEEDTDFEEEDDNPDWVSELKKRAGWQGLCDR

[3] = target: T2, Tyrosine-protein kinase receptor TYRO3 (Homo sapiens) (UniProt Q06418); assay: Inhibition of human recombinant TYRO3 at 15 nM in presence of ATP by radiometric assay relative to control
T2 sequence (whole entry): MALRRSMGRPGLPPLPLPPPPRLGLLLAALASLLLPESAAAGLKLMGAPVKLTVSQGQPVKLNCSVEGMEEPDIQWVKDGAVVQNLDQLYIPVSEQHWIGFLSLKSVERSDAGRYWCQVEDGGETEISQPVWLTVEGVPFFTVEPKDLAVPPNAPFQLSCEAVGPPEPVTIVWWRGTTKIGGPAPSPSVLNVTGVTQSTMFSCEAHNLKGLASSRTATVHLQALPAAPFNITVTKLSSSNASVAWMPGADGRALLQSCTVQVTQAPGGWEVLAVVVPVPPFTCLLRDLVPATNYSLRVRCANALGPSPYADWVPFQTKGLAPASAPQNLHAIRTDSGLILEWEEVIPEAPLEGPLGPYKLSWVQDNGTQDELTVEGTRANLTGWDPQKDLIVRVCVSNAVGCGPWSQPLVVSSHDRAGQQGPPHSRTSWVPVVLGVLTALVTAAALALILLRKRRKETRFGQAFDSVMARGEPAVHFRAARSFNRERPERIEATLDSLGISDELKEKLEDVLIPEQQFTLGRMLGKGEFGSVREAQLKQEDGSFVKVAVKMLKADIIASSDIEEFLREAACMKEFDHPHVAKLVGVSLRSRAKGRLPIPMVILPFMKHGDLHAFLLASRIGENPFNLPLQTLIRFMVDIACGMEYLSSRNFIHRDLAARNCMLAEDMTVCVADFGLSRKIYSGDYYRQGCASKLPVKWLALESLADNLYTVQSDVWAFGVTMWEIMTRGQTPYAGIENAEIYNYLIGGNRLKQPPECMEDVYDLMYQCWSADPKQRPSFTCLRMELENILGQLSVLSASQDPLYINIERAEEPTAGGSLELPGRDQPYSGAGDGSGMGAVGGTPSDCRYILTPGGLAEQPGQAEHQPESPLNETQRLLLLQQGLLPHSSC

[4] = target: T3, Ephrin type-A receptor 1 (Homo sapiens) (UniProt P21709); assay: Inhibition of human recombinant EphA1 at 15 nM related to control ULK1
T3 sequence (whole entry): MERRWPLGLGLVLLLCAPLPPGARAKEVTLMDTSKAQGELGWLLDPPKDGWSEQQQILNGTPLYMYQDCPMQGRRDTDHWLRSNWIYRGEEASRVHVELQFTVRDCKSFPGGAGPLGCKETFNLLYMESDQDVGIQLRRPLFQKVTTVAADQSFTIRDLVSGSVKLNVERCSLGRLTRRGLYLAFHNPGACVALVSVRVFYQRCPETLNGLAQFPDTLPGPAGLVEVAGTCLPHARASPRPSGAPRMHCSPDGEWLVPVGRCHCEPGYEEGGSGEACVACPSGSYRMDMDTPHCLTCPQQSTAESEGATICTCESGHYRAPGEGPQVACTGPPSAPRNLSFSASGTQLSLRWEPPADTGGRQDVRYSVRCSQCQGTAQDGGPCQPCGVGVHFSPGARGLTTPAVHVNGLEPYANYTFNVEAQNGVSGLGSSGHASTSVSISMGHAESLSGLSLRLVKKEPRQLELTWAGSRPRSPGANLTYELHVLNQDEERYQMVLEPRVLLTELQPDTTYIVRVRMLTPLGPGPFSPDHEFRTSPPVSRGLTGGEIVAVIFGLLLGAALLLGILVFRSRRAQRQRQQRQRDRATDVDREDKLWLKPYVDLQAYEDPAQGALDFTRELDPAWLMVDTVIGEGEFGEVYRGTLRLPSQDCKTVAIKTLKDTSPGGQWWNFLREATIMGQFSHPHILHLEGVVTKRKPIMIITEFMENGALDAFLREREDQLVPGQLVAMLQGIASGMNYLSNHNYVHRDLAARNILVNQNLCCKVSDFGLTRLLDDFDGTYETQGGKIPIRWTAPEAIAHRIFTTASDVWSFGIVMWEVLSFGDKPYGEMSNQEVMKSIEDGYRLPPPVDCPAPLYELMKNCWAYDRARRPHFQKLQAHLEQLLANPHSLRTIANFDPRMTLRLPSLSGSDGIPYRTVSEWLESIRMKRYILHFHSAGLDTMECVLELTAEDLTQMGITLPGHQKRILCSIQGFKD

[5] = target: Ribosomal protein S6 kinase alpha-4 (Homo sapiens) (UniProt O75676); assay: Inhibition of human recombinant MSK2 at 15 nM related to control ULK1
[6] = target: Mitogen-activated protein kinase 14 (Homo sapiens) (UniProt Q16539); assay: Inhibition of human recombinant p38alpha at 15 nM related to control ULK1
[7] = target: Tyrosine-protein kinase receptor UFO (Homo sapiens) (UniProt P30530); assay: Inhibition of human recombinant AXL at 40 nM related to control ULK1
Method in brief: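 Radiometric activity assays in a panel of 327 human recombinant kinases, each run in duplicate at one inhibitor concentration. Activity remaining is expressed as percent of vehicle control, and percent inhibition is calculated as 100% minus percent activity remaining.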

[8] = target: Receptor-type tyrosine-protein kinase FLT3 (Homo sapiens) (UniProt P36888); assay: Inhibition of human recombinant FLT3 at 40 nM related to control ULK1
[9] = target: Platelet-derived growth factor receptor alpha (Homo sapiens) (UniProt P16234); assay: Inhibition of human recombinant PDGFRa at 40 nM related to control ULK1
Chain of Platelet-derived growth factor receptor alpha (Homo sapiens) (P16234 whole entry): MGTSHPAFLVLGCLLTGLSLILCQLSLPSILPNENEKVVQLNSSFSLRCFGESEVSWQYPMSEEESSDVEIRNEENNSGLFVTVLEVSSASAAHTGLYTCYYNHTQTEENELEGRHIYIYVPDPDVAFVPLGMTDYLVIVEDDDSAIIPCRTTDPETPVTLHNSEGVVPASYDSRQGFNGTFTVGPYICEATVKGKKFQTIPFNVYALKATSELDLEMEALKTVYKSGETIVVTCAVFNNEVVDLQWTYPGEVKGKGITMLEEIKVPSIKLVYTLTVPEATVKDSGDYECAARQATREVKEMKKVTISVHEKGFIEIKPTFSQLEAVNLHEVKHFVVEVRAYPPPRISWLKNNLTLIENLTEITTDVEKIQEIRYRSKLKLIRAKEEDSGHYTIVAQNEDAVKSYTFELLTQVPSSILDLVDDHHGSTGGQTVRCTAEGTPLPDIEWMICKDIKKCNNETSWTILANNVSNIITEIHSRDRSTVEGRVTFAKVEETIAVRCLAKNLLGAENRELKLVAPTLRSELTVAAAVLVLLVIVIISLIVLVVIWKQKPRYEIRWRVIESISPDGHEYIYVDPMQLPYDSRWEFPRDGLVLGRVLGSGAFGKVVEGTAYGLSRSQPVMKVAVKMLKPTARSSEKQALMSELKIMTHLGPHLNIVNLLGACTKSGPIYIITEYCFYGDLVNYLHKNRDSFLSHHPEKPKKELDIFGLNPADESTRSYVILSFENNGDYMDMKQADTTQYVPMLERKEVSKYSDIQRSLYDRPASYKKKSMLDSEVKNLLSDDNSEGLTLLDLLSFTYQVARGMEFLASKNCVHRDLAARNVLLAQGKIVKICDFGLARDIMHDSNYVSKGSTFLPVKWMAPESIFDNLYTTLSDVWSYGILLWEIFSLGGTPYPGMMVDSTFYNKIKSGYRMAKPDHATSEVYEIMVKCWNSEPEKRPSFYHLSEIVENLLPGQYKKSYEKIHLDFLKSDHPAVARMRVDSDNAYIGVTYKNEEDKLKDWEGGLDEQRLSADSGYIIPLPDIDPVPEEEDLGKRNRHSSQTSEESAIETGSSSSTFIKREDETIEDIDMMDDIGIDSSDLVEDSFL

Chain of Homeodomain-interacting protein kinase 3 (Homo sapiens) (Q9H422 whole entry, looked up): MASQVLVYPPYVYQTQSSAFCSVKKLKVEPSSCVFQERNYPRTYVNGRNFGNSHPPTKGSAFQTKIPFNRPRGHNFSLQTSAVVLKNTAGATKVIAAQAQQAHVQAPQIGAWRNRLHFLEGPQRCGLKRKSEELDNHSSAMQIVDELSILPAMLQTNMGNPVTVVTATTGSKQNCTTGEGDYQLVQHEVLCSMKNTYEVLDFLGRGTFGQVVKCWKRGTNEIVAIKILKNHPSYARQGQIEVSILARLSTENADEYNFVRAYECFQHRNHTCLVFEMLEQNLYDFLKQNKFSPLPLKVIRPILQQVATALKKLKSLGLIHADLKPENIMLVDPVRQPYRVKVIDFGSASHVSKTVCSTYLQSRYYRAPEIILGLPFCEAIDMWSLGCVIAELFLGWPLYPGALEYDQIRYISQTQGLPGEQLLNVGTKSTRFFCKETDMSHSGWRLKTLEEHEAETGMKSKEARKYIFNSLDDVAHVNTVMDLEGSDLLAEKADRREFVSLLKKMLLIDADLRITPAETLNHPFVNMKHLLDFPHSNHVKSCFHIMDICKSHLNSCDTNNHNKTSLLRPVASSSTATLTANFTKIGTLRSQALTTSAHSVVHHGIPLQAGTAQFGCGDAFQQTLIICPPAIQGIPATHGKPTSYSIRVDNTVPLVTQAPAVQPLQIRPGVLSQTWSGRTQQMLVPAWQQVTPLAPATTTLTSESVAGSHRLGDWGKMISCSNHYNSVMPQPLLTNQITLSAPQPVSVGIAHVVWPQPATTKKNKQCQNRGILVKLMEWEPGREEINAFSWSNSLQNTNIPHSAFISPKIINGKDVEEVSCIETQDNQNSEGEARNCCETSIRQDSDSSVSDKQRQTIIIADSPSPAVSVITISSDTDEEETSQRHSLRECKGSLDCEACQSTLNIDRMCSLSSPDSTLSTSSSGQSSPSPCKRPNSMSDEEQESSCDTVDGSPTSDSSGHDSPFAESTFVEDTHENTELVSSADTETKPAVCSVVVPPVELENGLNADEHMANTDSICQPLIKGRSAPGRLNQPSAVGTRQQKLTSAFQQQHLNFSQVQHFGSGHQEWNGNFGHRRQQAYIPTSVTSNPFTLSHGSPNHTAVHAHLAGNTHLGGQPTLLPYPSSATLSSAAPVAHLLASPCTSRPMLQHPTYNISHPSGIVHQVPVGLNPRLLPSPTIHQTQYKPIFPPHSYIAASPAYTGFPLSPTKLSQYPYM
Chain of Receptor-type tyrosine-protein kinase FLT3 (Homo sapiens) (P36888 whole entry): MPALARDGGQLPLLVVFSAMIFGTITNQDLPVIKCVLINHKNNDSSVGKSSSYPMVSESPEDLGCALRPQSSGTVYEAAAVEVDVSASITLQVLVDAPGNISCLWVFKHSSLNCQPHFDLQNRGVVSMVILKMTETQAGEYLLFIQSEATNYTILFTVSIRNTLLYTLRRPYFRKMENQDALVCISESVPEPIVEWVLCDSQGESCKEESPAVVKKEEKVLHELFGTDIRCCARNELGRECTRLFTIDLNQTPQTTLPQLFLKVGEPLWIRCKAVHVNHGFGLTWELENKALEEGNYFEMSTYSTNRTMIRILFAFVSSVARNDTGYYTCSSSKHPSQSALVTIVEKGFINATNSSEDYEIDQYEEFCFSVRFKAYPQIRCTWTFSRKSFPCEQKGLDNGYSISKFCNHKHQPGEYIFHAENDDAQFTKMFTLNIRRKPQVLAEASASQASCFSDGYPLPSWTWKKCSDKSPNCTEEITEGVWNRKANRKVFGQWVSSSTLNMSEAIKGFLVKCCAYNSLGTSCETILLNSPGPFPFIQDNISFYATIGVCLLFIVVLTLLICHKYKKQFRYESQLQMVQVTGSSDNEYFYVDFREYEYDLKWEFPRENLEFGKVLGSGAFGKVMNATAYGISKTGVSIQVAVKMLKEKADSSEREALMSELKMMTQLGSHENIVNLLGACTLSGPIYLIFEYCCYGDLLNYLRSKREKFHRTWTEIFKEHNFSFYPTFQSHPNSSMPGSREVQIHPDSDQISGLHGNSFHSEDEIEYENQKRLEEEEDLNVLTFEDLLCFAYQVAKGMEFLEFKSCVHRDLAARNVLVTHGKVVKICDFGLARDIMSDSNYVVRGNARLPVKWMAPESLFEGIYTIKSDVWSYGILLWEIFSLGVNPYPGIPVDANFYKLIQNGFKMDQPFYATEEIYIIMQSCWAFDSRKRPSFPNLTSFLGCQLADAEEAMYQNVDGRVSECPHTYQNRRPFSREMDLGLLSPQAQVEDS
Chain of Mitogen-activated protein kinase 14 (Homo sapiens) (Q16539 whole entry): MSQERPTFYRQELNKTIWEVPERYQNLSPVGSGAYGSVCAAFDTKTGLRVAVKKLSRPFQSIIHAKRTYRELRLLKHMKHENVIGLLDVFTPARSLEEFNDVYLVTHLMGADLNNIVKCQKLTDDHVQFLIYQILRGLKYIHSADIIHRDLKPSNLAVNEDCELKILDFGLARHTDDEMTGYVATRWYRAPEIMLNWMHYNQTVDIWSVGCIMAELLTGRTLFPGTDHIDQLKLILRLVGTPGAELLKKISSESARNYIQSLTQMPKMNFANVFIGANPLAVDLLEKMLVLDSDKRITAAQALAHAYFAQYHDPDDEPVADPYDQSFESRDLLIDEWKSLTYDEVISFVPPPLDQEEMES
Chain of Ribosomal protein S6 kinase alpha-4 (Homo sapiens) (O75676 whole entry, looked up): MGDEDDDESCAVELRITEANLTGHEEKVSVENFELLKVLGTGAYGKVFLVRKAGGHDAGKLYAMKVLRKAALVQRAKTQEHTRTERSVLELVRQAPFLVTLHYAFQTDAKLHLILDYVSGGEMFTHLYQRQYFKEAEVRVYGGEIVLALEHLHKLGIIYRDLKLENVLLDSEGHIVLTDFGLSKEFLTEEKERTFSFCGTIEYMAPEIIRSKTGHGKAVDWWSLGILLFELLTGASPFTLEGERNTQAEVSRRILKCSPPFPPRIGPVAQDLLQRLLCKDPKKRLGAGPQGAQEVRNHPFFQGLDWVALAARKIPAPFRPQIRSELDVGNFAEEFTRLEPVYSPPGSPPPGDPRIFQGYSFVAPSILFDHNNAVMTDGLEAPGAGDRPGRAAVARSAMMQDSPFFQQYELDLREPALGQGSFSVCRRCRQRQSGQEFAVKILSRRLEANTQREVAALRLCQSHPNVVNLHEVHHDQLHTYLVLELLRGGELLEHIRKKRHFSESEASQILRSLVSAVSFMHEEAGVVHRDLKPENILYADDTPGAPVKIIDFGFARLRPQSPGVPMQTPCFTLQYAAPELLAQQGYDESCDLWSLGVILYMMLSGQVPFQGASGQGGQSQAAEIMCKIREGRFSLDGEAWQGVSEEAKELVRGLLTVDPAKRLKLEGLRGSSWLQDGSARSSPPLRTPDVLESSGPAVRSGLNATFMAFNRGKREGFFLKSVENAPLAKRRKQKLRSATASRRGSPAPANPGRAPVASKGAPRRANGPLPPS

fold change (FC) [1]: 0.08
fold change (FC) [2]: 0.09
SMILES: CNC(=O)c1ccccc1Oc1nc(Nc2cc(OC)c(OC)c(OC)c2)ncc1Br

inhibition [3]: 0%
fold change (FC) [4]: 0
fold change (FC) [5]: 0
fold change (FC) [6]: 0.06
SMILES: CC(C)[C@H](NC(=O)c1cc(-c2cnn3cc(-c4ccc(OCCN5CCCCC5)cc4)cnc23)cs1)C(F)(F)F

fold change (FC) [7]: 0.07
fold change (FC) [8]: 0.26
fold change (FC) [9]: 0
SMILES: O=C(N[C@@H](C1CC1)C(F)(F)F)c1cc(-c2cnn3cc(-c4ccc(F)cc4)cnc23)cs1
